HNF4A DNA FP: change in binding of human HNF4A to DNA, primary screen, biochemical, fluorescence polarization, FITC-DNA | Hepatocyte nuclear factor 4-alpha (Homo sapiens), P41235 | 1 h | activity change, % at 10 µM | hit rate 0.3% among 360,000 | AID 1224865, 2016; in the data active = activity change above about 30%, passing the limit was not always enough
Rpn11 inh: Rpn11 (PSMD14) deubiquitinase inhibitors, primary screen, biochemical, fluorescence polarization, uHTS; hit rate 0.59% among 360,000; inhibition, % at 20 µM; human 26S proteasome, Ub4-pepOG fluorescence polarization; 20S core pre-blocked with epoxomicin;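 active = inhibition at 20 µM, scaled to each plate's controls, above about 33%, limit read from the data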
TPT1 inh: Candida albicans TPT1 enzyme inhibitors, primary screen, biochemical, fluorescence polarization; hit rate 0.81% among 300,000; tRNA 2'-phosphotransferase TPT1 (Candida albicans SC5314); AID 1962, 2009; recombinant caTPT1, FP RNA substrate dephosphorylation; inhibition, % at 5 µM;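 active = inhibition above the mean of all tested compounds plus 3 SD, set per screening campaign, cut at about 24% in these data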;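 also: plate controls were DMSO alone for no effect and ferristatin control at 100 nM for full effect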
CSN inh: inhibitors of CSN-mediated cullin deneddylation, primary screen, biochemical, fluorescence polarization, uHTS; AID 651999, 2013; hit rate 0.38% among 360,000; COP9 signalosome complex subunit 5 (Homo sapiens), Q92905; inhibition, % at 12.5 µM; Purified CSN, SCF-Nedd8-OG deneddylation;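 active = pattern-corrected inhibition above about 35%, with an unprinted fluorescence ratio check between 0.5 and 1.5, limit read from the data, passing the limit was not always enough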;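 also: 0% = enzyme with substrate and 100% = substrate without enzyme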
Target sequence (Q92905 whole entry, looked up, one chain of several): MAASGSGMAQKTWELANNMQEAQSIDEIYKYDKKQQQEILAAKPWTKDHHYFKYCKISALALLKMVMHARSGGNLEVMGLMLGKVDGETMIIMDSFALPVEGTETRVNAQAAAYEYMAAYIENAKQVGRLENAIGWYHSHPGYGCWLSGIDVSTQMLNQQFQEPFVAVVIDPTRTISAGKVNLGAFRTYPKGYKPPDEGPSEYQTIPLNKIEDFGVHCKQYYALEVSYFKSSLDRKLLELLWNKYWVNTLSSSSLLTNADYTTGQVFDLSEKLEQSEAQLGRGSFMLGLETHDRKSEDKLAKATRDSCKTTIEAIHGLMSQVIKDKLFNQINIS
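Test system: Human Csn5 produced in HEK293T cells | Compound: 12.5 µM single point | Times: 90 min, room temperature | Signal: Fluorescence polarization readout | Read-out basis: % inhibition of substrate cleavage by Csn5 | Controls: no-enzyme wells high, enzyme-with-substrate wells low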
The depositor's hits bear a star; . = no result given; + = active, no number. In the library only some 1.5% were active in any assay of this set; here they are far more common.

SMILES | HNF4A DNA FP | Rpn11 inh | TPT1 inh | CSN inh
CCN(CC)P(=O)(Oc1ccccc1)Oc1ccccc1 | -1.9 | -3.4 | -0.8 | 1.8
O=C(NC1CCCCC1)N1Cc2cc(-c3cccc(F)c3)ccc2-n2nncc2C1 | 4.9 | -3.9 | . | 144.5*
Cc1cccc(OCC(O)CN2CC2)c1 (configuration not stated) | 1.5 | 7.2 | . | 0.0
CN1CCN(C(=O)COc2ccc(S(=O)(=O)Nc3ccc(F)cc3)cc2)CC1 | 43.0* | -12.9 | -2.0 | 2.4
Nc1c(C(=O)NC2CCCC2)c2nc3ccccc3nc2n1CC1CCCO1 (configuration not stated) | -0.1 | 20.5 | 6.8 | 46.3*
O=C1NC(=S)N(c2ccc(F)cc2)C(=O)/C1=C/c1ccco1 | . | . | 78.3* | .
CC(=O)c1ccc(OCC(=O)N2CCCC(N3CCN(c4ccccc4C)CC3)C2)cc1 (configuration not stated) | 0.5 | -1.8 | 0.5 | -1.2
O=c1cccc2n1CC1CNC[C@H]2C1 | -3.3 | -1.2 | -3.7 | -2.3
CC(C)(C)N1C(=O)NC(=O)/C(=C\c2ccc3c(c2)CCN3CCCCl)C1=O | 16.9 | . | 14.3 | 39.0*
C=CC[N+]1(C)C2CCC1CC(O)C2 (configuration not stated) | 3.8 | 2.9 | -1.6 | -0.6
COC(=O)C1=C(c2ccc(Cl)c(C(F)(F)F)c2)C[C@@H]2CC[C@H]1N2C(=O)NCc1ccco1 | -5.2 | 2.9 | . | 1.9
COC(=O)C1=C(C(=O)OC)SC2(S1)C(C(=O)OC)=C(C(=O)OC)Sc1c2ssc1=O | 18.5 | 63.3* | . | 12.5
COP(=O)(OC)C(NC(C)=O)C(Cl)(Cl)Cl (configuration not stated) | 1.4 | -8.7 | -2.2 | 2.4
O=C1NC(=O)N(c2ccc3c(c2)OCO3)C(=O)/C1=C/c1cccs1 | -2.8 | -0.3 | 4.3 | 4.0
CN(C)/C=C/C(=O)C(Cl)(Cl)Cl | 37.8* | -10.5 | -0.5 | -1.8
O=C(O)C1C2CC3CC(C2)CC1(n1ncc(N2CCC4(CC2)OCCO4)c(Cl)c1=O)C3 (configuration not stated) | -1.7 | -2.2 | -2.3 | -2.1
Cc1cccc(C)c1-n1nnnc1C(c1cccs1)N1CCC(n2c(=O)[nH]c3ccccc32)CC1 (configuration not stated) | 11.2 | 34.0 | . | 67.7*
N#CC(C#N)=Cc1ccc(C=C(C#N)C#N)cc1 | 0.8 | 72.0* | . | 18.1
O=C1NC(=S)N(c2ccc(F)cc2)C(=O)/C1=C\c1ccoc1 | -11.7 | + | . | 30.0
COC(C)(C)CCCC(C)C/C=C/C(C)=C/C(=O)OC(C)C (configuration not stated) | -1.2 | 0.3 | . | 4.2
Clc1ccc(C(c2ccc(Cl)cc2)n2cc[n+](CC(OCc3ccc(Cl)cc3Cl)c3ccc(Cl)cc3Cl)c2)cc1 (configuration not stated) | 11.0 | 104.6* | -1.1 | 29.2
Cc1cc(N2CCOCC2)ccc1/C=C1\C(=O)NC(=O)N(c2ccccc2)C1=O | 5.3 | 3.6 | 4.8 | 5.2
COc1ccc(/C=C2/C(=O)NC(=O)N(Cc3ccco3)C2=O)cc1 | . | . | 32.8* | .
CCCNC(=O)c1c(N)n(Cc2ccco2)c2nc3ccccc3nc12 | . | . | 15.4 | .
Cc1c(C=C2C(=O)N(C)C(=S)N(C)C2=O)c2ccccc2n1CC(=O)NCC1CCCO1 (configuration not stated) | 3.9 | 42.7* | . | 6.2
CCCCCCn1c(O)c(C=Nc2ccccc2N2CCOCC2)c(=O)[nH]c1=S | 74.4* | -3.5 | 0.8 | 3.3
COc1ccc(/C=C2\C(=O)NC(=S)N(C)C2=O)cc1C | -70.1 | 107.2* | 1.1 | 22.2
CC(C)c1ccc(N2C(=O)NC(=O)/C(=C/c3cnc(-c4ccccc4)nc3)C2=O)cc1 | 0.4 | 11.0 | 8.3 | 13.7
CCN(CC(=O)Nc1ccc(NC(C)=O)cc1)C(=O)CSC(c1ccccc1)c1ccccc1 | 1.3 | 1.0 | . | -1.0
CC1=CC2OC3CC4OC(=O)C=CC=CC(C(C)O)OCC(O)C5(C)OC5C(=O)OCC2(CC1O)C4(C)C31CO1 (configuration not stated) | -2.2 | 2.8 | . | 1.0

Screening results from PubChem BioAssay.
